Screening results (PubChem)
CHRM5 agonist – CHRM5 agonism in calcium assay; CHO-K1 hM5 cells, Fluo-8 calcium fluorescence; 0% DMSO wells, 100% maximal acetylcholine response; P08912; hit rate 0.19% among 360,000; activation, % at 3 µM; AID 624037;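 active means activation above the run's mean over test compounds plus 3 SD, cut at about 23% in these data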;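 further: signal is peak over basal fluorescence ratio across the kinetic read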
Target sequence (P08912 whole entry, looked up): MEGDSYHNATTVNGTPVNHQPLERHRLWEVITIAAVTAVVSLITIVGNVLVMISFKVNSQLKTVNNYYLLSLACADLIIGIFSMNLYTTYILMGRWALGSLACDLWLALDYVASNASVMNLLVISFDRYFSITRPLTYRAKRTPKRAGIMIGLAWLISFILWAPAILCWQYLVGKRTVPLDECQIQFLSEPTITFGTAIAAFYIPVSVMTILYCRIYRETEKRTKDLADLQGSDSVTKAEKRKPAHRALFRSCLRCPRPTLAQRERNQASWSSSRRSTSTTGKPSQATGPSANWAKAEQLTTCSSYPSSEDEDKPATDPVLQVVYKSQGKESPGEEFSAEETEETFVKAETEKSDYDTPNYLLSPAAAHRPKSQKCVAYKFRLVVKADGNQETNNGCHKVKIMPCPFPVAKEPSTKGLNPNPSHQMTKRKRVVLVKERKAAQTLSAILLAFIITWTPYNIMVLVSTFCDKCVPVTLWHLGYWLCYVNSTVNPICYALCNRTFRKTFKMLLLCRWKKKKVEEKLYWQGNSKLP
CHRM4 agonist – CHRM4 agonism in calcium assay | P08173 | CHO-K1 hM4/Gqi5, Fluo-8 calcium fluorescence; vehicle 0%, full acetylcholine response 100% | activation, % at 3 µM | hit rate 0.14% among 360,000 | AID 624127;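 active means activation above the run mean over all test wells plus 3 SD, cut at about 32% in these data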;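 further: peak over basal fluorescence ratio per well then scaled between controls; 0% = DMSO wells and 100% = acetylcholine at EC100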
CHRM5 PAM – positive allosteric modulators of human muscarinic M5 receptor; activation, % at 3 µM; CHO-K1 hM5, Fluo-8 calcium, ACh EC20 PAM; 0% = ACh EC20, 100% = ACh EC100; AID 624038; hit rate 0.3% among 360,000;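 active means activation above the run cutoff, the mean activation of all test compounds plus 3 SD, cut at about 18% in these data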
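system = human M5 receptor in CHO-K1 cells | reagent = EC20 acetylcholine as agonist stimulus | compound dosing = single-point, 3 µM nominal | incubation = Fluo-8 loading 80 min at 37 °C plus 30 min room temperature | detection = Fluo-8 calcium dye fluorescence, kinetic read | benchmarks = low control EC20 acetylcholine (0%), high control EC100 acetylcholine (100%)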
M4 antag – CHRM4 antagonism in calcium assay | P08173 | CHO-hM4 cells, ACh EC80, Fluo-8 calcium fluorescence | inhibition, % at 3 µM | hit rate 0.73% among 360,000;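 active means inhibition above its plate's cutoff, the mean inhibition of sample wells plus 3 SD, cut at about 27% in these data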;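 further: 0% = acetylcholine EC80 with DMSO and 100% = DMSO without agonist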
M5 antag – blocks acetylcholine activation of human M5 receptor | P08912 | CHO-hM5 cells, Fluo-8 calcium fluorescence, ACh EC80 | inhibition, % at 3 µM | hit rate 0.59% among 360,000;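 active means inhibition above a per-plate cutoff, the mean of that plate's test compounds plus 3 SD, cut at about 27% in these data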;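 further: 0% = acetylcholine EC80 with DMSO and 100% = DMSO without agonist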
CHRM4 PAM – positive allosteric modulators of human muscarinic M4 receptor; P08173; CHO-K1 hM4/Gqi5, Fluo-8 calcium fluorescence, ACh EC20; 0% = ACh EC20, 100% = maximal ACh; activation, % at 3 µM; hit rate 0.4% among 360,000;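 active means activation above its plate's cutoff, the mean activation of sample wells plus 3 SD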
An asterisk follows results filed as active; ! = a repeat was not active. Compounds with a hit are over-represented: about 1.9% of the library has one in this group of screens.

SMILES	CHRM5 agonist	CHRM4 agonist	CHRM5 PAM	M4 antag	M5 antag	CHRM4 PAM
CN1c2ccccc2-c2nc3ccccc3n2C1c1cccs1 (stereo not drawn)	-4.1	-1.9	18.5*	-10.3	9.1	7.3
S=C(c1ccc(-c2ccc(Cl)cc2Cl)o1)N1CCCC1	8.3	-1.3	22.1*	-3.4	-15.0	1.6
O=C(/C(=C\c1ccccc1)c1nc2ccccc2[nH]1)c1ccc(Cl)cc1	-1.9	2.2	-3.6	-13.0	0.0	0.1
Cc1cc(Cl)cc(Cl)c1OCC(=O)NCc1ccco1	-9.9	-0.4	21.6*	1.7	1.2	3.4
CN(C)CCCN1c2ccccc2CCc2ccc(Cl)cc21	0.0	4.8	-19.1	72.2*	92.0*	-16.7
OC[C@@H]1CN(Cc2ccccc2)C[C@H](n2cnc3c(NCc4ccncc4)ncnc32)O1	0.0	4.7	0.2	-5.3	2.5	20.3*
c1ccc(CNc2ncnc3ccccc23)cc1	24.0*!	33.8*!	-13.5	38.2*!	20.4	-13.3
COc1ccc(C2Oc3ccccc3N2C(C)=O)cc1 (stereo not drawn)	-1.6	0.9	1.3	31.1*	11.3	-1.2
CC(=O)c1cccc(S(=O)(=O)N2CCC(C(=O)O)(c3ccccc3)CC2)c1	-3.3	0.4	-1.5	-31.1	1.8	16.4*
COc1ccc(C(=O)Nc2cc(=O)[nH]c3ncnn23)cc1	-0.6	0.0	1.3	29.4*	5.0	3.5
CN1CCN(C2=Cc3ccccc3Sc3cc(F)c(F)cc32)CC1	-12.4	3.8	-42.8	16.8	22.2	-16.6
Cc1ccc(S(=O)(=O)NCCC(=O)N2CCC(C(N)=O)CC2)cc1C	-2.4	0.0	1.9	-24.4	-4.7	26.4*
COc1cccc(N(C(=O)Cn2nnc3ccccc32)C(C(=O)NCc2ccco2)c2cccnc2)c1 (stereo not drawn)	-0.2	1.2	2.5	-3.7	-0.6	1.4
CN1CCC(=NNC(=O)C(=O)Nc2cccc(Br)c2)CC1	0.7	1.3	-15.4	-2.5	32.4*	0.1
CN1/C(=C\P(=O)(N(C)C)N(C)C)C(C)(C)c2ccccc21	5.4	7.5	-8.8	20.0	33.7*	-2.5
CS(=O)(=O)N1CCN(c2ccc([N+](=O)[O-])c3cccnc23)CC1	0.7	1.9	2.9	34.9*	-2.7	21.4
CCOC(=O)c1cn(Cc2ccccc2)c(C(=O)OC(C)(C)C)c1O	12.1	80.9*	-21.2	15.2	14.9	-15.1
Cc1ccnc(NS(=O)(=O)c2ccc(NC(=O)C34CC5CC(CC(C5)C3)C4)cc2)n1	-3.8	0.5	28.4*	-15.7	-0.1	3.5
CCOC(=O)c1c(C)[nH]c(C(=O)CN2C(=O)C(=O)N(CC(C)C)C2=O)c1C	-0.2	6.5	-10.5	-6.4	-22.4	-0.8
COc1ccc(-c2csc(N(CCCN(C)C)C(=O)c3ccc(F)cc3)n2)cc1	-16.2	16.2	-10.9	35.3*	-0.7	49.8*
Cc1nc2ccccc2c(=O)n1NC(=O)c1cccc(Cl)c1	0.9	15.3	-11.2	27.6*	19.6	-10.9
S=C1NCC(c2ccccc2)S1 (stereo not drawn)	-5.3	1.0	18.4*	-15.7	3.6	13.3
Cc1c(C(=O)Nc2ccccc2F)sc2nc3n(c(=O)c12)CCC3	-1.9	4.0	-5.9	4.0	13.0	-10.4
O=C(CCCC(=O)N1CCCC1)N1CCCC1	-3.9	0.2	2.8	-11.7	-6.4	5.8
O=C(C1CCN(c2ccc(N3CCOCC3)nn2)CC1)N1CCN(c2ccc(F)cc2)CC1	1.9	-1.5	3.2	3.8	-2.4	-6.3
SMILES	CHRM5 agonist	CHRM4 agonist	CHRM5 PAM	M4 antag	M5 antag	CHRM4 PAM
Cc1c(C(=O)NCc2ccccc2C(F)(F)F)sc(=O)n1Cc1cccc(C(F)(F)F)c1	-3.4	3.3	-3.7	-3.1	-1.1	-1.6
c1ccc2oc(SCc3cn4ccsc4n3)nc2c1	-13.2	0.2	-5.6	37.5*	6.6	-16.8
COc1ccc(N2CC(C(=O)Nc3nc4ccc(OC)cc4s3)CC2=O)cc1 (stereo not drawn)	1.8	4.2	-2.7	1.0	8.9	-4.9
CC(C)CNC(=O)C1(C)CCCN1C(=O)c1csnn1 (stereo not drawn)	-0.6	0.1	7.2	-2.2	14.2	10.0
O=C(NC1CCCC1)C1C(c2ccccc2)=Nc2ccccc2N1C(=O)c1cc(Cl)cc(Cl)c1 (stereo not drawn)	-3.1	-0.5	-0.4	5.8	-0.3	-1.4
CSC1=NNC(c2ccc(C(C)(C)C)cc2)=NN1	-0.9	1.6	-0.8	-10.1	-0.1	-1.1
CC(=O)c1ccc(OCC(=O)NCC2(N3CCCCC3)CCCCC2)cc1	-19.1	0.7	-1.9	-10.6	3.2	-16.3
Cc1cccn2c(=O)c(C(=O)NC3CCCCC3)c(O)nc12	1.9	0.2	2.4	1.2	-12.8	4.5
O=C(NCC1CCCO1)NC1(C(F)(F)F)Oc2ccccc2O1 (stereo not drawn)	-11.9	0.4	34.8*	3.1	-2.4	4.5
O=c1[nH]c(CN(CCc2ccccc2)S(=O)(=O)c2ccc(Cl)cc2)nc2ccccc12	-1.2	-0.3	0.8	-12.0	1.7	9.1
c1cc2cc(CNc3nc(NCC4CC4)nc4ccsc34)ccc2o1	3.3	10.2	-9.6	5.1	15.6	-6.4
CCCC(=O)Nc1cc(Cl)ccc1C	0.2	0.2	5.5	-9.4	-4.2	3.0
CN(C(=O)CCNC(=O)Cn1cnc2ccccc2c1=O)c1ccc(Br)cc1	-0.5	0.8	0.4	9.4	6.2	-4.0
COC(=O)Cc1ccc(OCc2ccc(Cl)nc2)cc1	0.0	5.4	-4.2	-6.6	5.5	-4.0
CN(C)S(=O)(=O)c1cccc(C(=O)OCC(=O)Nc2sccc2C(N)=O)c1	14.7	30.4	-19.8	38.4*	16.0	-20.3
CCCNC(=O)N1C2=NC(C(=O)OC)=C(C(=O)OC)[C@@H]3N(Cc4ccccc4)c4ccccc4[C@]23C[C@H]1CO	6.8	0.2	20.1*	7.2	-8.6	10.3
CCCCCCC(=O)Nc1c2c(nc3ccccc13)N(C)CC2	-8.4	2.1	2.1	-1.2	2.1	4.8
CN1CCN(C(=O)/C=C/c2cn(-c3ccccc3)nc2-c2ccc3c(c2)OCCO3)CC1	2.2	5.7	18.7*	-12.7	-5.1	8.6
CC(=O)Nc1ccc(NC(=O)Nc2cccc(Cl)c2)cc1	2.8	2.7	-5.2	-3.5	3.8	-2.0
CC1CCC2(CC1)NC(=O)N(CC(=O)N1CCN(C(=O)c3cccs3)CC1)C2=O (stereo not drawn)	2.5	0.1	1.6	-13.9	0.7	14.8
CCCS(=O)(=O)N1CCC(C(=O)N2CCCC2)CC1	-1.0	0.9	20.9*	-10.2	10.6	7.2
O=C(CSc1nnc2ccccn12)NCCc1ccc(F)cc1	-3.1	1.2	-11.5	-6.3	16.8	0.2
Cc1ccnc(NS(=O)(=O)c2ccc(NC(=O)C3CC3)cc2)n1	1.4	0.6	3.0	-0.8	5.2	-1.3
c1ccc2c(Nc3ccc4c(c3)OCCO4)c3c(nc2c1)CCCC3	-9.1	2.5	-20.1	-4.4	43.7*	-9.9
